Compounds with a hit are over-represented: about 1.9% of the library has one in this group of screens.
FN deposit inh – inhibitors of fibronectin matrix deposition, primary screen, AH1F cells, Alexa488-fibronectin fluorescence, plate reader; AH1F fibroblasts, overnight; inhibition, % at 12.6 µM; 0.086% of 350,000 active; AID 743247, 2014;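 active means mean inhibition across replicates of 30% or more, regardless of how many single replicates reach that level; inconclusive means mean under 30% yet at least half of replicates reach 30%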;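 further: positive control wells lacked labelled fibronectin entirely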
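Material: AH1F fibroblasts assembling fluorescent fibronectin matrix; amount: 10000 AH1F cells/well; medium: DMEM, 2% serum; reagent: Alexa488-fibronectin, 24 nM final in well; dosing: single compound dose, delivered by pin transfer; incubation: 1 h adhesion, overnight exposure; detection: fluorescence after three HBSS washes, excitation 485 nm, emission 525 nm; measure: fibronectin deposition inhibition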
Xi reactivation – activators of inactive X chromosome reactivation, primary screen, imaging, XiGFP fibroblasts, GFP high-content imaging, set 2; XiGFP mouse fibroblasts, % GFP-positive cells imaging, 3 d; cells co-treated with 5-aza-dC sensitizer; scaled so ellipticine positive control = 100%; activation, % at 7.58 µM; 0.055% of 360,000 active; AID 743238, 2013;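 active means mean normalized replicate activation at least 10% and every replicate at or above 10%; inconclusive means only one of the two criteria met; inactive means mean below 10% and not all replicates reach 10%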;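 further: 0% = median of on-plate neutral control wells and 100% = ellipticine 6 µM median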
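assay system = SV40-immortalized XiGFP fibroblast cells, line 68-5-11 | buffer or medium = DMEM plus 5-aza-dC sensitizer | doses = single-point pinned compound dosing | times = 3-day compound exposure, then 15 min fixation at room temperature | benchmarks = positive control ellipticine, 6 µM final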
DENV2 CPE rescue – inhibitors of DENV2 cytopathic effect, primary screen, cell-based, plate reader, single concentration | AID 651640, 2012 | DENV2-infected cells, cytopathic effect rescue | 1.7% of 350,000 active | CPE inhibition, % at 9.99 µM; in the data active means CPE inhibition above about 20%, passing the limit was not always enough; inconclusive means no clear call, values can overlap the other calls; tested in BHK-21 cells;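 further: 0% = median of neutral control wells and 100% = median of positive control wells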
CFTR F508del cor – F508del CFTR correction, initial screen, CFBE line, single point; CFBE cells, YFP halide quenching; stimulated with forskolin plus potentiator P3; % fluorescence drop versus neutral controls; activity (quench increase), % at 7.58 µM; 0.36% of 350,000 active;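 active means mean added fluorescence quench of at least 8% versus neutral control, with both replicates also reaching 8%; inconclusive means only one of the mean or replicate conditions met; inactive means mean below 8% and not both replicates reaching 8%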;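 further: cells transiently co-express mutant CFTR-F508del with the halide-sensitive YFP; corrector assay measuring rescue of mutant channel to the surface after 24 h compound exposure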
PGC1a acetyl inh – inhibitors of PGC1a acetylation signal, primary screen, cell-based, U2OS, AlphaScreen, inhibitor mode; inhibition, % at 15.6 µM; AlphaScreen anti-acetyl-lysine; with virally co-expressed GCN5 acetyltransferase; 0.17% of 350,000 active; AID 651687, 2012;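 active means every replicate shows inhibition of at least 40%; inconclusive means mean inhibition at least 40% but some replicate below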;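 further: 0% = neutral control wells and 100% = positive control wells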
Cneo AK release – Cryptococcus neoformans cell lysis inducers, primary screen, AK release luminescence, single concentration; C. neoformans lysis, adenylate kinase release luminescence, 4 h; normalised: neutral wells 0, clomiphene wells 100; 0.2% of 360,000 active; lysis activity, % at 15 µM;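 active means mean lysis activity across replicates of at least 80%, whatever share of replicates individually reach that level; inactive means mean lysis activity below 80%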
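Schedule: static 4 h at 37 °C with compound, 1 h detection; system: C. neoformans cells; benchmarks: Clomiphene as positive control; buffer or medium: fresh YPD medium; measure: luminescence rise reflecting yeast cell lysis; measured by: luminescent adenylate kinase detection reagent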
Numbers without * were called inactive; ? = inconclusive; · = no result shown.

SMILES | FN deposit inh | Xi reactivation | DENV2 CPE rescue | CFTR F508del cor | PGC1a acetyl inh | Cneo AK release
C[C@H](CO)N1C[C@H](C)[C@@H](CN(C)S(=O)(=O)c2ccc(Cl)cc2)Oc2c(NC(=O)NC3CCCCC3)cccc2C1=O | -7 | 0 | 21* | 0 | 2 | 5
Nc1ncnc2nc(Sc3ccc(Cl)cc3)[nH]c12 | · | · | · | · | 5 | 0
CCN(CC)CCCNc1nc2ccccc2c2nc(-c3ccncc3)nn12 | -1 | 0 | -7 | 15* | 4 | -1
C[C@@H]1CCCCO[C@@H](CN(C)C(=O)Nc2ccccc2)[C@H](C)CN([C@@H](C)CO)C(=O)c2cc(NS(C)(=O)=O)ccc2O1 | 3 | 0 | 43* | -3 | -1 | 2
COc1ccc(S(=O)(=O)Nc2c(C)nn(C)c2C)cc1Br | 1 | 0 | 31* | 0 | -3 | 1
CCCCCC(=C/c1ccccc1)/C=N/Nc1ccc(S(=O)(=O)N2CCOCC2)cc1[N+](=O)[O-] | · | 0 | 32* | 3 | -6 | 2
CO[C@@H]1CN(C)C(=O)c2ccc(NC(=O)c3cccc(Oc4ccccc4)c3)cc2OC[C@H](C)NC[C@H]1C | · | 0 | · | 0 | -21 | ·
C=CCn1c(SCC(=O)N(CC)C2CCS(=O)(=O)C2)nc2sc3c(c2c1=O)CCC3 (stereo not drawn) | -7 | 137* | -3 | -1 | 5 | 3
O=C(C[C@H]1CC[C@@H]2[C@H](COC[C@@H](O)CN2Cc2cccc(C(F)(F)F)c2)O1)NCc1ccc(Cl)cc1 | -8 | 0 | 1 | -1 | -2 | 110*
CCCN1C[C@H](C)[C@@H](OC)CN(C)C(=O)c2ccc(NS(C)(=O)=O)cc2OC[C@H]1C | 0 | 0 | 27* | · | · | -2
Cc1cc(C(=O)CN2C(=O)NC(C)(c3ccc(F)c(F)c3)C2=O)c(C)n1C1CC1 (stereo not drawn) | 9 | 0 | · | -3 | -2 | 0
O=C(C[C@H]1CC[C@H]2[C@@H](COC[C@H](O)CN2C(=O)c2cccnc2)O1)NCc1ccc(-c2ccccc2)cc1 | -5 | 0 | 22* | -3 | 6 | 1
COc1ccc(OC)c(-c2cc(C(=O)NC3CCCC3)c3ccccc3n2)c1 | -2 | 0 | 36* | -1 | · | 0
Cc1cccc(C)c1NC(=O)CN1CCN(C(=O)CN2C(=O)NC3(CCCCC3C)C2=O)CC1 (stereo not drawn) | 7 | 1 | 25* | 0 | 7 | 0
O=C1NC(=S)SC1=Cc1ccc(Cl)cc1 | 1 | 0 | 22* | · | 5 | -4
CCCN1[C@@H]2c3ccc(-c4cccnc4)c(=O)n3C[C@@H]2[C@@H](CO)[C@@H]1C(=O)OC | · | 0 | -4 | -1 | 3 | ·
C/C=C/c1cnc2c(c1)C(=O)N([C@H](C)CO)C[C@@H](C)[C@@H](CN(C)C(=O)NCCC)O2 | 5 | -1 | 10 | 0 | 10 | 0
O=C(N[C@@H]1C=C[C@H](CC(=O)N2CCCCC2)O[C@@H]1CO)c1cccc(F)c1 | · | 0 | 3 | 0 | -3 | -5
CC(=O)c1sc(NC(=O)C=C(C)C)nc1C | -6 | · | · | · | -10 | 3
Cc1cccc(N(C(=O)C(F)(F)F)C(C(=O)NC2CCCCC2)c2cccs2)c1 (stereo not drawn) | · | · | · | · | -4 | 2
O=Nc1ccc(Cl)cn1 | 14 | 0 | 31* | 0 | · | ·
CC(C)NC(=O)Nc1ccc2c(c1)C(=O)N(C)C[C@@H](C)[C@H](CN(C)C)O2 | -7 | 0 | · | · | · | ·
C[C@@H]1CN([C@@H](C)CO)C(=O)c2cc(NC(=O)c3ccncc3)ccc2O[C@@H](C)CCCCO[C@H]1CN(C)S(=O)(=O)c1ccc(F)cc1 | -14 | 0 | 1 | 2 | -13 | -1
CN(C)CC#Cc1ccc([C@H]2[C@H](CO)N3CCCCN(C(=O)C4CC4)C[C@@H]23)cc1 | · | · | · | 1 | -4 | -2
COc1ccc2c(c1)[C@H]1[C@H](CO2)[C@H](c2ccccc2)[C@]2(C)C(=O)Nc3cc(F)ccc3C(=O)N12 | 5 | 0 | -6 | 3 | · | 1
SMILES | FN deposit inh | Xi reactivation | DENV2 CPE rescue | CFTR F508del cor | PGC1a acetyl inh | Cneo AK release
O=C(Nc1ccc(F)cc1)N1C[C@H]2[C@@H](c3ccccc31)[C@H](CO)N2C(=O)c1ccccc1 | · | 0 | -1 | -1 | 1 | -3
O=C(C[C@@H]1CC[C@@H]2[C@H](COC[C@@H](O)CN2C(=O)C2CCCC2)O1)NCc1ccncc1 | -6 | 0 | 4 | 3 | 2 | 2
CC(C)C(=O)Nc1nnc(S(=O)(=O)N2CCCc3ccccc32)s1 | -6 | 0 | -2 | 1 | -5 | 2
C[C@@H]1CN([C@H](C)CO)C(=O)c2cc(NC(=O)c3ccccc3)ccc2O[C@@H](C)CCCCO[C@H]1CN(C)Cc1ccccc1 | 0 | 0 | 13 | 2 | -13 | 6
COc1ccc(C2CC(c3ccccc3)=NN2S(=O)(=O)c2ccccc2)c(OC)c1 (stereo not drawn) | 5 | 0 | 22* | · | · | ·
CO[C@H]1CN(C)C(=O)c2cc(NC(C)=O)ccc2OC[C@H](C)N(C(=O)CN(C)C)C[C@H]1C | -5 | 0 | 44* | -4 | 12 | ·
O=C(C[C@@H]1CC[C@H]2[C@@H](COC[C@H](O)CN2CC2CCCCC2)O1)NCC1CC1 | -9 | 0 | 0 | -3 | -7 | -1
C[C@H](CO)N1C[C@H](C)[C@@H](CN(C)S(C)(=O)=O)Oc2cc(C#Cc3ccccc3)ccc2S1(=O)=O | · | -2 | 0 | -3 | 11 | 91*
O=C([C@@H]1[C@@H](CO)[C@@H]2Cn3c(cccc3=O)[C@H]1N2CC1CCCCC1)N1CCOCC1 | · | 0 | 5 | · | · | 61
CCCNC(=O)N(C)C[C@@H]1Oc2ncc(C#CC3CCCCC3)cc2C(=O)N([C@H](C)CO)C[C@H]1C | -1 | 0 | ? | 1 | -20 | 2
CCCNC(=O)C[C@@H]1CC[C@@H]2[C@H](COc3ccc(NC(=O)CCC)cc3C(=O)N2C)O1 | 1 | 0 | -11 | -1 | 8 | 110*
COc1ccc2c3c([nH]c2c1)[C@H](CO)N(S(C)(=O)=O)CC31CCN(Cc2cccc(F)c2)CC1 | · | 1 | -33 | 8.3* | -2 | ·
